The target of experiment [1] is Integrin alpha-IIb/beta-3 (Homo sapiens, UniProt P05106+P08514). Put plainly: Concentration required to reduce binding of fibrinogen to purified Fibrinogen Receptor by 50% using ELISA. In kind it is protein-complex assay. In a few lines: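 ELISA of fibrinogen binding to immobilized purified human platelet GPIIb-IIIa; biotinylated fibrinogen detected with alkaline phosphatase-labeled goat antibiotin and p-nitrophenol phosphate substrate; IC50 as inhibition of fibrinogen binding.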
For orientation: In an ELISA, binding on a coated surface is turned into a signal by an enzyme label.

Another experiment is filed under the species Homo sapiens. Put plainly: Ability to block Glycoprotein IIb-IIIa was measured by inhibiting ADP induced human platelet aggregation (5 uM). Format: functional.

The values below come from ChEMBL document CHEMBL1130079, “Non-peptide RGD surrogates which mimic a Gly-Asp beta-turn: potent antagonists of platelet glycoprotein IIb-IIIa” (J Med Chem, 1997).

As a reminder, the IC50 is the concentration needed to halve the response being measured.

Chain of Integrin alpha-IIb/beta-3 (P05106 27-788 limits assumed): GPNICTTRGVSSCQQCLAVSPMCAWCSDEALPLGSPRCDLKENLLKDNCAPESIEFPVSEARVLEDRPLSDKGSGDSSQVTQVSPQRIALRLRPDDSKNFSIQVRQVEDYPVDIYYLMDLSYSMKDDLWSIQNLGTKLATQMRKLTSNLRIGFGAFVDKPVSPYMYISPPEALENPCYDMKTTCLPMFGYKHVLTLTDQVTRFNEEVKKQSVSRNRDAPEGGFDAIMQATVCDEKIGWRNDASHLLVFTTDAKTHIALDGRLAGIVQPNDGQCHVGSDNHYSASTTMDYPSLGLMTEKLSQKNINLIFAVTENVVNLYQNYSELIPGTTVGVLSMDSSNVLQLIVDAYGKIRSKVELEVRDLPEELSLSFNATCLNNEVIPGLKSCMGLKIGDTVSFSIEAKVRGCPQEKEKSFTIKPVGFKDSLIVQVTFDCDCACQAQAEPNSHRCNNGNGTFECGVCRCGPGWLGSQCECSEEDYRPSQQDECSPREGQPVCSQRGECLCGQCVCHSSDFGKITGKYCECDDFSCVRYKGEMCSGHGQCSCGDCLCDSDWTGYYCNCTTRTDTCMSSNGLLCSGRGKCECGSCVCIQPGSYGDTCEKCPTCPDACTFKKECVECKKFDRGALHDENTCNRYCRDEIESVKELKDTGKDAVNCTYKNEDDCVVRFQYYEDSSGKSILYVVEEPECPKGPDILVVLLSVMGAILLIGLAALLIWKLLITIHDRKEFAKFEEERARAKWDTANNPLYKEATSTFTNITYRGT
Chain of Integrin alpha-IIb/beta-3 (P08514 32-887 limits assumed): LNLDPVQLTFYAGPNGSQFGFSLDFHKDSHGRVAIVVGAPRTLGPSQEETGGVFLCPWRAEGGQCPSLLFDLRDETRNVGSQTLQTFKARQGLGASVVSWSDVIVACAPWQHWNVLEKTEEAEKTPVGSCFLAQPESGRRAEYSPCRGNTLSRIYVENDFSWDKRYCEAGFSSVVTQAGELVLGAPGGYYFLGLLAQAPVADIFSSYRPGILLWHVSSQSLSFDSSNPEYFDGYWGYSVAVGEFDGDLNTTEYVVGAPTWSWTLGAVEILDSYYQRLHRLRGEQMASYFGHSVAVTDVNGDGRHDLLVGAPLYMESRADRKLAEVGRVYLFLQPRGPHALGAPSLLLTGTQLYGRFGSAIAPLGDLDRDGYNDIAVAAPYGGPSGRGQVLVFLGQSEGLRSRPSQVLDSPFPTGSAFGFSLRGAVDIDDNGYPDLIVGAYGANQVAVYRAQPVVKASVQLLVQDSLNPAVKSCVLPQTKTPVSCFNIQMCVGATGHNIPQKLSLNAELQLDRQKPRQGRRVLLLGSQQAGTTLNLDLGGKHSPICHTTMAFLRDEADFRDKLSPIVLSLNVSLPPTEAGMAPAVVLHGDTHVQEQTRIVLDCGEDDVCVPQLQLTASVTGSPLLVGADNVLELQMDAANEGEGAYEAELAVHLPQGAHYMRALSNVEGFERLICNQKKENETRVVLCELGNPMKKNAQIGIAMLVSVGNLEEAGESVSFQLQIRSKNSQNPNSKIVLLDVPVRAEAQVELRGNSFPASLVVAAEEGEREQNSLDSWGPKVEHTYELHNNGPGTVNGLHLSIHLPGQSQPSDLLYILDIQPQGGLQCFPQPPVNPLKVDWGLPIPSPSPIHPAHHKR
Chain of Integrin alpha-IIb/beta-3 (P08514 891-1039 limits assumed): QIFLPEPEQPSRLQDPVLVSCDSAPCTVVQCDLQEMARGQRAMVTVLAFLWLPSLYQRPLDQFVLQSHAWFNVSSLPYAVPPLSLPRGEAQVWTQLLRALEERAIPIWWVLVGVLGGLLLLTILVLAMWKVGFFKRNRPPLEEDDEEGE

For `N=C(N)NCc1cccc(COc2ccc3c(c2)CCN(CC(=O)O)C3=O)c1`, the IC50 in experiment [1] was determined as 14 µM.
On the same count and under the same terms, for `O=C(O)CN1CCc2cc(OCCC3CCNCC3)ccc2C1=O` the value was 11 µM.
Consider `N=C(N)c1ccc(/C=C/c2ccc3c(c2)CCN(CC(=O)O)C3=O)cc1`, for which the IC50 in experiment [1] was 0.048 µM; in the experiment listed under Homo sapiens, 0.34 µM.
In turn, `N=C(N)NCc1ccc(COc2ccc3c(c2)CCN(CC(=O)O)C3=O)cc1` yielded an IC50 in experiment [1] of 4 µM. That is a single-digit micromolar value.
Still for that read-out and setting: for `N=C(N)NCCCCOc1ccc2c(c1)C(=O)N(CC(=O)O)CC2` the value was 46 µM.
On the same count and under the same terms, with `O=C(O)CN1CCc2cc(OCCCC3CCNCC3)ccc2C1=O` the figure was 6 µM; with `NCCCCCCOc1ccc2c(c1)CCN(CC(=O)O)C2=O`, 19 µM.
On the same count and under the same terms, with `N=C(N)NCCCCCCOc1ccc2c(c1)CCN(CC(=O)O)C2=O` the figure was 12 µM.
Take `N=C(N)c1ccc(/C=C\c2ccc3c(c2)CCN(CC(=O)O)C3=O)cc1`: the IC50 in experiment [1] was 0.29 µM; in the experiment filed under Homo sapiens it was 5.7 µM.
In turn, `NCCCOc1ccc2c(c1)CCN(CC(=O)O)C2=O` registered an IC50 in experiment [1] of 48 µM. This lies in the double-digit micromolar range.
Same read-out and setting: for `N=C(N)NCCCOc1ccc2c(c1)C(=O)N(CC(=O)O)CC2` the value was < 100 µM; for `N=C(N)c1ccc(COc2ccc3c(c2)C(=O)N(CC(=O)O)CC3)cc1`, 4 µM; for `NCCCCCOc1ccc2c(c1)CCN(CC(=O)O)C2=O`, 28 µM.
On the same count and under the same terms, for `NCc1cccc(COc2ccc3c(c2)CCN(CC(=O)O)C3=O)c1` the value was 77 µM.
Still for that read-out and setting: for `NCc1ccc(COc2ccc3c(c2)CCN(CC(=O)O)C3=O)cc1` the value was 12 µM.
In the case of `O=C(O)CN1CCc2cc(OCC3CCNCC3)ccc2C1=O`, the IC50 in experiment [1] stood at 55 µM. Against the preceding compound, the IC50 is about 4.6-fold higher.
In the experiment filed under Homo sapiens, `N=C(N)c1ccc(CCc2ccc3c(c2)CCN(CC(=O)O)C3=O)cc1` showed an IC50 of 1.2 µM.
On to `N=C(N)NCCCCOc1ccc2c(c1)CCN(CC(=O)O)C2=O`, for which the IC50 in experiment [1] amounted to 10 µM.
In the case of `N=C(N)c1ccc(NC(=O)c2ccc3c(c2)CCN(CC(=O)O)C3=O)cc1`, the values for the half-inhibitory concentration (IC50) (in experiment [1]; in the experiment listed under Homo sapiens) were 0.076 µM and 0.56 µM, respectively.
The corresponding values for `N=C(N)c1ccc(C#Cc2ccc3c(c2)CCN(CC(=O)O)C3=O)cc1` are 0.033 µM and 0.52 µM.
In turn, `N=C(N)c1ccc(COc2ccc3c(c2)CCN(CC(=O)O)C3=O)cc1` showed an IC50 in the experiment listed under Homo sapiens of 30 µM. This lies in the double-digit micromolar range.
As to `N=C(N)c1ccc(CCOc2ccc3c(c2)CCN(CC(=O)O)C3=O)cc1`, in experiment [1], the IC50 worked out at 6 µM.
`N=C(N)NCCCOc1ccc2c(c1)CCN(CC(=O)O)C2=O`: the IC50 in experiment [1] amounted to 44 µM. Compared with the last compound, the IC50 is about 7.3-fold higher.
In the case of `O=C(O)CN1CCc2cc(OCCCCC3CCNCC3)ccc2C1=O`, the results for the IC50 (in experiment [1]; in the experiment listed under Homo sapiens) were 1.8 µM and 9.8 µM, respectively.
For `N=C(N)c1ccc(C(=O)Nc2ccc3c(c2)CCN(CC(=O)O)C3=O)cc1`, in that order: 0.003 µM and 0.09 µM.
`NCCCCOc1ccc2c(c1)CCN(CC(=O)O)C2=O`: the IC50 in experiment [1] came out at 18 µM.
